The nature of data set [1]: Therapeutic index, ratio of CT50 for mouse L929 cells to Candida albicans ATCC 10231. The data set is classed as cell-based. Particulars: read-out: TI. A digest of the protocol: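 Antifungal index is the L929 CT50 (1 h exposure, overnight recovery, Dojindo viability) divided by the MFC against C. albicans. MFC is from a modified CLSI M26-A method: phosphate-buffered saline pH 7 in place of Mueller–Hinton broth, 1 h compound residence.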

Data set [2] deals with Staphylococcus aureus. The data set can be described thus: Antibacterial activity against Staphylococcus aureus ATCC 29213 at pH 7 by CLSI M26A method. The data set is classed as functional. In short, it runs like this: (§1)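 Modified CLSI M26-A bactericidal method in which phosphate-buffered saline (pH 7) replaced Mueller–Hinton broth and compound contact was cut to 1 h. The read-out was the minimum bactericidal concentration (MBC).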

Data set [3] deals with Candida albicans. The data set can be described thus: Antifungal activity against Candida albicans ATCC 10231 at pH 7 by CLSI M26A method. It counts as functional. A digest of the protocol:
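Modified CLSI M26-A method with phosphate-buffered saline (pH 7) in place of Mueller–Hinton broth and compound contact shortened to 1 h. The read-out was the minimum fungicidal concentration (MFC).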

For data set [4], the system named is Escherichia coli. The data set can be described thus: Antibacterial activity against Escherichia coli ATCC 25922 at pH 7 by CLSI M26A method. It counts as functional. In short, it runs like this: as §1
Data set [5] is described as follows: Cytotoxicity against mouse L929 cells after 1 hr at pH 7 by Dojindo cell proliferation assay. It counts as cell-based. In short, it runs like this:
(§2)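 L929 mouse fibroblasts exposed to test article for 1 h in test solution at pH 7, or at pH 4 where flagged. Compound then removed and cells incubated overnight. Viability read with Dojindo cell proliferation assay; CT50 reported in mM.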

Data set [6] is described as follows: Therapeutic index, ratio of CT50 for mouse L929 cells to Escherichia coli ATCC 25922. Particulars: pooled result: one value given for 2 cell lines, strains, targets or settings, read-out: TI. It counts as cell-based.
Data set [7] in a line: Cytotoxicity against mouse L929 cells after 1 hr at pH 4 by Dojindo cell proliferation assay. The data set is classed as cell-based. In short, it runs like this: as §2

SMILES strings stand for the structures. Values after ≈ are worked out from the molar mass of the structure shown.

With `CC1(C)COC(=O)N1Cl`, the selectivity ratio turned out to be 0.02 in data set [1] and 5.2 in data set [6]. Moreover, the MBC in data set [2] is 4 µg/mL (≈ 26.7 µM); in data set [4] it was 1 µg/mL (≈ 6.69 µM). The same compound yielded an MFC in data set [3] of 512 µg/mL (≈ 3420 µM). Besides, the 50% cytotoxic concentration (CC50) at 1 h in data set [5] is 70 µM.
On to `CC1(CS(=O)(=O)[O-])COC(=O)N1Cl.[Na+]` (configuration not stated), for which the selectivity ratio came to 0.25 in data set [1] and 1.4 in data set [6]. For the same compound, the figures for the MBC in data set [2] and in data set [4] were 128 µg/mL and 256 µg/mL, respectively. This compound also showed an MFC in data set [3] of 1020 µg/mL. The half-maximal cytotoxic concentration (CC50) at 1 h in data set [5] was determined as 800 µM.
For `CC1(CS(=O)(=O)CCS(=O)(=O)[O-])COC(=O)N1Cl.[Na+]` (configuration not stated), the results for the selectivity ratio in data set [1] and in data set [6] were 1.5 and 8.5, respectively. Also, the MBC worked out at 32 µg/mL in data set [2] and 16 µg/mL in data set [4]. The MFC in data set [3] worked out at 128 µg/mL. The same compound had a cytotoxic concentration (CC50) at 1 h in data set [5] of 600 µM.
In the case of `CC1(CS(=O)(=O)CCCC(=O)O)COC(=O)N1Cl` (configuration not stated), the MBC in data set [2] was 8 µg/mL (≈ 26.7 µM); in data set [4] it was 16 µg/mL (≈ 53.4 µM). The MFC in data set [3] is greater than 1020 µg/mL. This compound also came in with a CC50 at 1 h in data set [5] of 520 µM. Also, the selectivity ratio in data set [6] stood at 14.
Take `CC1(C[N+](C)(C)C)COC(=O)N1Cl.[Cl-]` (configuration not stated): the figures for the MBC in data set [2] and in data set [4] were 4 µg/mL and 2 µg/mL, respectively. Further, in data set [3], the minimal fungicidal concentration (MFC) is 16 µg/mL.
For the compound `CC[N+](C)(C)CC1(C)COC(=O)N1Cl.[Cl-]` (configuration not stated), the selectivity ratio was determined as 28 in data set [1] and 78 in data set [6]. Further, the MBC stood at 4 µg/mL in data set [2] and 2 µg/mL in data set [4]. This compound also had an MFC in data set [3] of 8 µg/mL. The same compound returned a CC50 at 1 h in data set [7] of 860 µM.
Consider `CCC[N+](C)(C)CC1(C)COC(=O)N1Cl.[Cl-]` (configuration not stated), for which the selectivity ratio in data set [1] is 31; in data set [6], 122. In addition, the MBC in data set [2] and in data set [4] was 2 µg/mL each time. For the same compound, the minimum fungicidal concentration (MFC) in data set [3] was determined as 8 µg/mL. Moreover, in data set [7], the cytotoxic concentration (CC50) at 1 h is 900 µM.
Regarding `CC1(C[N+]2(C)CCCC2)COC(=O)N1Cl.[Cl-]` (configuration not stated), the selectivity ratio came to 19 in data set [1] and 76 in data set [6]. Besides, the MBC in data set [2] and in data set [4] was 4 µg/mL each time. Moreover, in data set [3], the MFC came out at 16 µg/mL. The same compound yielded a CC50 at 1 h in data set [7] of 1130 µM.
`CC1(C)C(CS(=O)(=O)[O-])OC(=O)N1Cl.[Na+]` (configuration not stated): the selectivity ratio in data set [1] is 1; in data set [6], 2.9. Besides, the MBC in data set [2] was 512 µg/mL; in data set [4], 256 µg/mL. Besides, in data set [3], the MFC amounted to 1020 µg/mL. In data set [5], this compound returned a CC50 at 1 h of 4300 µM.
For the compound `CC1(C)C(C[N+](C)(C)C)OC(=O)N1Cl.[Cl-]` (configuration not stated), the results for the selectivity ratio in data set [1] and in data set [6] were 2.7 and 7.6, respectively. For the same compound, the MBC in data set [2] amounted to 32 µg/mL; in data set [4], 16 µg/mL. Further, in data set [3], the minimum fungicidal concentration (MFC) stood at 64 µg/mL. For the same compound, the CC50 at 1 h in data set [5] was found to be 690 µM.
As to `C[N+]1(C)CCC2(CC1)CN(Cl)C(=O)O2.[Cl-]`, the selectivity ratio is 0.7 in data set [1] and 7.9 in data set [6]. Moreover, the MBC in data set [2] turned out to be 32 µg/mL; in data set [4] it was 16 µg/mL. The compound also showed an MFC in data set [3] of 256 µg/mL. The compound also yielded a CC50 at 1 h in data set [7] of 700 µM.

Broadly, the MBC is the lowest tested concentration that kills the bacteria rather than only halting them. A higher MBC goes with less potent killing. In general, MFC refers to the smallest concentration meeting the test's criterion for killing the fungus. The CC50 is the concentration at which the toxic effect on the cells reaches its halfway point. A high value points to better tolerance by the cells.
